Measurements published in ChEMBL document CHEMBL1148220, “Antineoplastic agents. 529. Isolation and structure of nootkastatins 1 and 2 from the Alaskan yellow cedar Chamaecyparis nootkatensis” (2004).
Values after ≈ are worked out from the molar mass of the structure shown. Active and inactive are the calls of the source. The rule behind the calls is not given here.

How the values were obtained:
Staphylococcus aureus [1] = assay: Antimicrobial activity against Staphylococcus aureus ATCC 29213 after 24 hrs by broth microdilution assay; type: functional; details: ATCC 29213, 24 h
Procedure, shortened: (§1)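 Bacterial MICs were determined by NCCLS broth microdilution. Compounds were dissolved in a small volume of sterile DMSO and diluted in the appropriate medium just before testing. MIC was the lowest concentration giving no visible growth (optically clear). Assays were repeated on separate days.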

KM-20L2 = assay: Cytotoxicity against human KM20L2 cells after 48 hrs by SRB assay; type: functional; details: KM-20L2, 48 h
SF-268 = assay: Cytotoxicity against human SF268 cells after 48 hrs by SRB assay; type: functional; details: SF-268, 48 h
Candida albicans [2] = assay: Antimicrobial activity against Candida albicans ATCC 90028 after 48 hrs by broth microdilution assay; type: functional; details: ATCC 90028, 48 h
Procedure, shortened: (§2)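 Yeasts were tested by NCCLS broth microdilution. Compounds were dissolved in a small volume of sterile DMSO and diluted in the appropriate medium immediately before testing. MIC was the lowest concentration inhibiting all visible growth (optically clear). Assays were repeated on separate days.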

Enterococcus faecalis [3] = assay: Antimicrobial activity against Enterococcus faecalis ATCC 29212 after 24 hrs by broth microdilution assay; type: functional; details: ATCC 29212, 24 h; procedure, shortened: as §1
Enterobacter cloacae [4] = assay: Antimicrobial activity against Enterobacter cloacae ATCC 13047 at 64 ug/mL after 24 hrs by broth microdilution assay; type: functional, organism-based
BXPC-3 = assay: Cytotoxicity against human BxPC3 cells after 48 hrs by SRB assay; type: functional; details: BXPC-3, 48 h
MCF7 = assay: Cytotoxicity against human MCF7 cells after 48 hrs by SRB assay; type: functional; details: MCF7, 48 h
Neisseria gonorrhoeae [5] = assay: Antimicrobial activity against Neisseria gonorrhoeae ATCC 49226 at 64 ug/mL after 24 hrs by broth microdilution assay; type: functional; details: ATCC 49226, 24 h
P388 = assay: Cytotoxicity against mouse P388 cells; type: functional; details: read-out: ED50 (the source's name)
Micrococcus luteus [6] = assay: Antimicrobial activity against Micrococcus luteus Presque Isle 456 after 24 hrs by broth microdilution assay; type: functional; procedure, shortened: as §1
Escherichia coli [7] = assay: Antimicrobial activity against Escherichia coli ATCC 25922 at 64 ug/mL after 24 hrs by broth microdilution assay; type: functional, organism-based
[8] = test system: Stenotrophomonas maltophilia; assay: Antimicrobial activity against Stenotrophomonas maltophilia ATCC 13637 at 64 ug/mL after 24 hrs by broth microdilution assay; type: functional, organism-based
NCI-H460 = assay: Cytotoxicity against human NCI-H460 cells after 48 hrs by SRB assay; type: functional; details: NCI-H460, 48 h
Cryptococcus neoformans [9] = assay: Antimicrobial activity against Cryptococcus neoformans ATCC 90122 after 24 hrs by broth microdilution assay; type: functional; details: ATCC 90112, 24 h, in the assay text read “ATCC 90112” for “ATCC 90122”; procedure, shortened: as §2
Streptococcus pneumoniae [10] = assay: Antimicrobial activity against Streptococcus pneumoniae ATCC 6303 after 24 hrs by broth microdilution assay; type: functional; details: ATCC 6303, 24 h; procedure, shortened: as §1
DU-145 = assay: Cytotoxicity against human DU145 cells after 48 hrs by SRB assay; type: functional; details: DU-145, 48 h
Nakaseomyces glabratus = assay: Antimicrobial activity against Candida glabrata after 48 hrs by broth microdilution assay in presence of 25% human serum; type: functional
Procedure, shortened: (§3)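 For yeasts, NCCLS broth microdilution was run in medium supplemented with 25% heat-inactivated, filter-sterilized normal human serum. Compounds were reconstituted in sterile DMSO and diluted in medium just before the assay. MIC was the lowest concentration giving optically clear wells.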

Staphylococcus aureus [11] = assay: Antimicrobial activity against Staphylococcus aureus ATCC 29213 after 24 hrs by broth microdilution assay in presence of 25% human serum; type: functional; details: ATCC 29213, 24 h
Procedure, shortened: (§4)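 Bacteria were tested by NCCLS broth microdilution in medium containing 25% heat-inactivated, filter-sterilized normal human serum. Compounds were dissolved in sterile DMSO and diluted in medium immediately before use. MIC was the lowest concentration with no visible growth (optically clear). Assays were repeated on separate days.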

Enterococcus faecium = assay: Antimicrobial activity against vancomycin-resistant Enterococcus faecium after 24 hrs by broth microdilution assay in presence of 25% human serum; type: functional
Procedure, shortened: as §4, with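 “Bacterial” for “Bacteria were tested by”, “microdilution run” for “microdilution”, “with” for “containing”, “taken up” for “dissolved”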

Neisseria gonorrhoeae [12] = assay: Antimicrobial activity against Neisseria gonorrhoeae ATCC 49226 after 24 hrs by broth microdilution assay in presence of 25% human serum; type: functional; details: ATCC 49226, 24 h; procedure, shortened: as §4
Staphylococcus aureus [13] = assay: Antimicrobial activity against methicillin-resistant Staphylococcus aureus after 24 hrs by broth microdilution assay in presence of 25% human serum; type: functional
Procedure, shortened: as §4, with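 “Bacterial” for “Bacteria were tested by”, “microdilution run” for “microdilution”, “with” for “containing”, “taken up” for “dissolved”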

[14] = test system: Staphylococcus epidermidis; assay: Antimicrobial activity against Staphylococcus epidermidis ATCC 49461 after 24 hrs by broth microdilution assay in presence of 25% human serum; type: functional; details: ATCC 49461, 24 h; procedure, shortened: as §4
Streptococcus pneumoniae [15] = assay: Antimicrobial activity against penicillin-resistant Streptococcus pneumoniae after 24 hrs by broth microdilution assay in presence of 25% human serum; type: functional
Procedure, shortened: as §4, with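 “Bacterial” for “Bacteria were tested by”, “microdilution run” for “microdilution”, “with” for “containing”, “taken up” for “dissolved”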

Cryptococcus neoformans [16] = assay: Antimicrobial activity against Cryptococcus neoformans ATCC 90122 after 24 hrs by broth microdilution assay in presence of 25% human serum; type: functional; details: ATCC 90112, 24 h, in the assay text read “ATCC 90112” for “ATCC 90122”; procedure, shortened: as §3
Candida albicans [17] = assay: Antimicrobial activity against Candida albicans ATCC 90028 after 48 hrs by broth microdilution assay in presence of 25% human serum; type: functional; details: ATCC 90028, 48 h; procedure, shortened: as §3
Micrococcus luteus [18] = assay: Antimicrobial activity against Micrococcus luteus Presque Isle 456 after 24 hrs by broth microdilution assay in presence of 25% human serum; type: functional; procedure, shortened: as §4
Enterococcus faecalis [19] = assay: Antimicrobial activity against Enterococcus faecalis ATCC 29212 after 24 hrs by broth microdilution assay in presence of 25% human serum; type: functional; details: ATCC 29212, 24 h; procedure, shortened: as §4
Streptococcus pneumoniae [20] = assay: Antimicrobial activity against Streptococcus pneumoniae ATCC 6303 after 24 hrs by broth microdilution assay in presence of 25% human serum; type: functional; details: ATCC 6303, 24 h; procedure, shortened: as §4
Escherichia coli [21] = assay: Antimicrobial activity against Escherichia coli ATCC 25922 after 24 hrs by broth microdilution assay in presence of 25% human serum; type: functional; details: ATCC 25922, 24 h; procedure, shortened: as §4
Rhodococcus sp. = assay: Antimicrobial activity against Rhodococcus sp. after 24 hrs by broth microdilution assay in presence of 25% human serum; type: functional; details: Rhodococcus sp. (in: high G+C Gram-positive bacteria); procedure, shortened: as §4
Streptococcus pyogenes = assay: Antimicrobial activity against penicillin-resistant Streptococcus pyogenes after 24 hrs by broth microdilution assay in presence of 25% human serum; type: functional
Procedure, shortened: as §4, with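 “Bacterial” for “Bacteria were tested by”, “microdilution run” for “microdilution”, “with” for “containing”, “taken up” for “dissolved”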

[22] = test system: Stenotrophomonas maltophilia; assay: Antimicrobial activity against Stenotrophomonas maltophilia ATCC 13637 after 24 hrs by broth microdilution assay in presence of 25% human serum; type: functional; details: ATCC 13637, 24 h; procedure, shortened: as §4
Cryptococcus neoformans [23] = assay: Antimicrobial activity against fluconazole-resistant Cryptococcus neoformans after 48 hrs by broth microdilution assay in presence of 25% human serum; type: functional
Candida albicans [24] = assay: Antimicrobial activity against Candida albicans ATCC 90028 at 64 ug/mL after 48 hrs by broth microdilution assay; type: functional, organism-based
Enterobacter cloacae [25] = assay: Antimicrobial activity against Enterobacter cloacae ATCC 13047 after 24 hrs by broth microdilution assay in presence of 25% human serum; type: functional; details: ATCC 13047, 24 h; procedure, shortened: as §4

Q: What does the source list for CC(C)c1c(O)ccc2c1[C@H](O)C[C@H]1C(C)(C)CCC[C@]21C?
A: MIC (Staphylococcus aureus [1]): 16 µg/mL (≈ 52.9 µM); GI50 (KM-20L2): 2.3 µg/mL (≈ 7.6 µM); GI50 (SF-268): 2.3 µg/mL (≈ 7.6 µM); MIC (Candida albicans [2]): 64 µg/mL (≈ 212 µM); MIC (Enterococcus faecalis [3]): 16 µg/mL (≈ 52.9 µM); Activity (Enterobacter cloacae [4]): inactive; GI50 (BXPC-3): 1.8 µg/mL (≈ 5.95 µM); GI50 (MCF7): 2.1 µg/mL (≈ 6.94 µM); MIC (Neisseria gonorrhoeae [5]): 8 µg/mL (≈ 26.4 µM); EC50 (P388): 1.7 µg/mL (≈ 5.62 µM); MIC (Micrococcus luteus [6]): 8 µg/mL (≈ 26.4 µM); Activity (Escherichia coli [7]): inactive; Activity [8]: inactive; GI50 (NCI-H460): 1.8 µg/mL (≈ 5.95 µM); MIC (Cryptococcus neoformans [9]): 16 µg/mL (≈ 52.9 µM); MIC (Streptococcus pneumoniae [10]): 16 µg/mL (≈ 52.9 µM); GI50 (DU-145): 2.6 µg/mL (≈ 8.6 µM)

Q: Which MBC (Staphylococcus aureus [1]) does the source give for CO[C@H]1C[C@H]2C(C)(C)CCC[C@]2(C)c2ccc(O)c(C(C)C)c21 [NOOTKASTATIN 1] here?
A: The MBC was 32 µg/mL (≈ 101 µM).

Q: What about the MIC (Staphylococcus aureus [1]) of the same compound?
A: Its MIC is 8 µg/mL (≈ 25.3 µM).

Q: What about the GI50 (KM-20L2) of the same compound?
A: The GI50 was 0.98 µg/mL (≈ 3.1 µM).

Q: What about the GI50 (SF-268) of the same compound?
A: The GI50 was 0.85 µg/mL (≈ 2.69 µM).

Q: What about the MIC (Nakaseomyces glabratus) of the same compound?
A: Its MIC is over 64 µg/mL.

Q: And the MIC (Staphylococcus aureus [11])?
A: Its MIC is over 64 µg/mL.

Q: What about the MIC (Enterococcus faecium) of the same compound?
A: The MIC was over 64 µg/mL.

Q: And the MIC (Neisseria gonorrhoeae [12])?
A: Its MIC is over 64 µg/mL.

Q: And the MIC (Staphylococcus aureus [13])?
A: The MIC was over 64 µg/mL.

Q: What about the MIC [14] of the same compound?
A: Its MIC is over 64 µg/mL.

Q: And the MIC (Streptococcus pneumoniae [15])?
A: Its MIC is over 64 µg/mL.

Q: What about the MIC (Cryptococcus neoformans [16]) of the same compound?
A: The MIC was over 64 µg/mL.

Q: What about the MBC (Enterococcus faecalis [3]) of the same compound?
A: The MBC was 16 µg/mL (≈ 50.6 µM).

Q: What about the MIC (Enterococcus faecalis [3]) of the same compound?
A: The MIC was 4 µg/mL (≈ 12.6 µM).

Q: What about the Activity (Enterobacter cloacae [4]) of the same compound?
A: Its Activity is “inactive”.

Q: What about the MIC (Candida albicans [17]) of the same compound?
A: The MIC was over 64 µg/mL.

Q: What about the GI50 (BXPC-3) of the same compound?
A: Its GI50 is 2.1 µg/mL (≈ 6.64 µM).

Q: What about the MIC (Micrococcus luteus [18]) of the same compound?
A: Its MIC is over 64 µg/mL.

Q: What about the GI50 (MCF7) of the same compound?
A: The GI50 was 2 µg/mL (≈ 6.32 µM).

Q: What about the MBC (Neisseria gonorrhoeae [5]) of the same compound?
A: The MBC was 4 µg/mL (≈ 12.6 µM).

Q: What about the MIC (Neisseria gonorrhoeae [5]) of the same compound?
A: Its MIC is 2 µg/mL (≈ 6.32 µM).

Q: And the EC50 (P388)?
A: Its EC50 is 1.5 µg/mL (≈ 4.74 µM).

Q: What about the MIC (Enterococcus faecalis [19]) of the same compound?
A: The MIC was over 64 µg/mL.

Q: What about the MIC (Streptococcus pneumoniae [20]) of the same compound?
A: The MIC was over 64 µg/mL.

Q: What about the MBC (Micrococcus luteus [6]) of the same compound?
A: Its MBC is 8 µg/mL (≈ 25.3 µM).

Q: What about the MIC (Micrococcus luteus [6]) of the same compound?
A: The MIC was 2 µg/mL (≈ 6.32 µM).

Q: What about the MIC (Escherichia coli [21]) of the same compound?
A: Its MIC is over 64 µg/mL.

Q: And the MIC (Rhodococcus sp.)?
A: Its MIC is over 64 µg/mL.

Q: What about the MIC (Streptococcus pyogenes) of the same compound?
A: The MIC was over 64 µg/mL.

Q: What about the Activity (Escherichia coli [7]) of the same compound?
A: Its Activity is “inactive”.

Q: And the MIC [22]?
A: Its MIC is over 64 µg/mL.

Q: What about the Activity [8] of the same compound?
A: The Activity was “inactive”.

Q: What about the GI50 (NCI-H460) of the same compound?
A: The GI50 was 0.75 µg/mL (≈ 2.37 µM).

Q: And the MIC (Cryptococcus neoformans [9])?
A: The MIC was 64 µg/mL (≈ 202 µM).

Q: What about the MBC (Streptococcus pneumoniae [10]) of the same compound?
A: Its MBC is 64 µg/mL (≈ 202 µM).

Q: What about the MIC (Streptococcus pneumoniae [10]) of the same compound?
A: Its MIC is 64 µg/mL (≈ 202 µM).

Q: What about the MIC (Cryptococcus neoformans [23]) of the same compound?
A: The MIC was over 64 µg/mL.

Q: And the Activity (Candida albicans [24])?
A: The Activity was “inactive”.

Q: And the MIC (Enterobacter cloacae [25])?
A: The MIC was over 64 µg/mL.

Q: What about the GI50 (DU-145) of the same compound?
A: Its GI50 is 1.1 µg/mL (≈ 3.48 µM).
